Results: ChEMBL document CHEMBL5247575 (J Med Chem, 2018)

Assays:
Acinetobacter baumannii [1] = assay: Antibacterial activity against Acinetobacter baumannii SL46 producing OXA-23/51 infected in sc dosed Swiss albino mouse administered 1 hr post infection and measured upto 7 days; type: functional; details: SL46, 168 h, time <= 7 day
Procedure, shortened: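 Peritonitis model: male and female Swiss albino mice infected intraperitoneally with 3.5×10^5 to 3×10^6 CFU/mouse in 5% hog gastric mucin (lethal to untreated mice within 24 h). […] Survival followed 7 days; PD50/PD90 by probit analysis.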

Acinetobacter baumannii [2] = assay: Synergistic antibacterial activity against Acinetobacter baumannii NCTC 13303 producing OXA-26/51 infected in sc dosed Swiss albino mouse assessed as tigecycline MIC at 8 ug/ml administered […] post infection and measured upto 7 days; type: functional; details: NCTC 13303, 168 h, dose 8 µg/ml, time <= 7 day

O=C(NNC(=O)[C@@H]1CC[C@@H]2CN1C(=O)N2OS(=O)(=O)O)[C@@H]1CCCNC1 [ZIDEBACTAM]
ED90 (Acinetobacter baumannii [1]): 52.3 mg/kg | ED50 (Acinetobacter baumannii [1]; read-out: PD50): 23.2 mg/kg

N#C[C@@H]1CC[C@@H]2CN1C(=O)N2OS(=O)(=O)[O-].[Na+]
MIC (Acinetobacter baumannii [2]): 1 mg/L
